Ins promoter up: MIN6 insulin promoter up-regulation | MIN6 insulin promoter-GFP reporter, high-content imaging; stronger effect = higher value | z-score at 5 µM | 190,000 compounds, 0.3% hits;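 active = z-score above 3 at 5 µM with at least 500 cells counted in the well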
MT stabilizer: stabilizes microtubules in HeLa cells; % tubulin-high responders, % at 10 µM; HeLa tubulin immunostaining HCS, 24 h; share of cells brighter than vehicle mean+2SD; AID 2205; 200,000 compounds, 0.83% hits;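 active = plate Z-score above 3 for both tubulin-high and condensed-nucleus cell shares, with cell loss under 80%, at 10 µM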;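 note: anti alpha tubulin signal scored within the nucleus-defined area of each cell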
bCat nuc transl: alters nuclear translocation of beta-catenin in HeLa cells; AID 1665; nuclear translocation activity, % at 5 µM; immunofluorescence imaging; 190,000 compounds, 0.3% hits;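 active = nuclear translocation activity above 50% at 5 µM, with a well cell count of 50 or more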;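 note: per-cell ratio of nuclear to cytoplasmic median beta-catenin stain intensity; plate controls were DMSO negative control for no effect and GSK-3 inhibitor IX positive control for full effect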
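System: HeLa cells, endogenous beta-catenin; compound dosing: 5 µM primary single dose, 0.1% DMSO, 0.02–20 µM confirmation series; incubation: 24 h compound exposure at 37°C, 5% CO2; signal: beta-catenin immunofluorescence imaging with DAPI; evaluation: % activation, nuclear-to-cytoplasmic median beta-catenin signal ratio per cell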
Autophagy HCS: autophagy modulation, high-content screen | calls only at 10 µM (by protocol) | 190,000 compounds, 0.98% hits | MEF GFP-LC3 puncta imaging; test concentration mostly 10 µM | AID 463193;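 active = percentage of spot-positive cells more than 3 SD above its plate mean, without a fluorescence outlier flag or 80% toxicity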;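 note: spot-positive cell cutoff set from DMSO-treated cells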
Wee1 degr inh: human Wee1 degradation inhibition, primary screen; P30291; HeLa Luc-Wee1K328M stability, luciferase luminescence; 100% = proteasome inhibitor MG132 effect; reporter increase, % at 5 µM; 220,000 compounds, 1.2% hits;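 active = activation above the mean of all tested compounds plus 3 SD, set per screening run, cut at about 8.8% in these data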;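 note: cells exposed to compound for 20 h before luminescence read; 0% = DMSO alone and 100% = MG132 at 30 µM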
Wee1 degr conf: confirmation of human Wee1 degradation inhibitors. shares compounds with Wee1 degr inh. HeLa Luc-Wee1K328M degradation, luminescence; vehicle 0%, proteasome-blocked wells 100%. activation, % at 5 µM. 1,100 compounds, 4% hits. AID 1410; in the data active = activation above about 8.9%
The depositor's hits bear a star. Only some compounds are listed: those with a hit (about 2.9% of all), similar ones and a draw of the others.

Results for C[C@H]1CCC/C=C/C2C[C@H](O)CC2[C@H](O)/C=C/C(=O)O1 (stereo not given in full) ?
MT stabilizer: 23.0; bCat nuc transl: 31.2; Autophagy HCS: active; Wee1 degr inh: -4.5

Results for Cc1cccc(C)c1NC1=NCCCCS1 ?
Ins promoter up: -1.03; MT stabilizer: 1.9; bCat nuc transl: -4.6; Autophagy HCS: inactive; Wee1 degr inh: -3.0

What do the screens show for `C=Cn1ccnc1P(=S)(c1nccn1C=C)C1CCCCC1`?
Ins promoter up: 0; MT stabilizer: 4.7; bCat nuc transl: -0.4; Autophagy HCS: inactive; Wee1 degr inh: 4.0

Results for COc1ccc(NC2=NC(C)(C)CS2)cc1 ?
Ins promoter up: -1.2; MT stabilizer: 3.2; bCat nuc transl: -2.4; Autophagy HCS: inactive; Wee1 degr inh: 16.2*; Wee1 degr conf: 1.8

What do the screens show for `CCCCC(=O)N/N=C/c1c(O)n(CCc2ccccc2)c(=O)[nH]c1=O`?
Ins promoter up: -0.65; bCat nuc transl: -0.8; Wee1 degr inh: 20.5*; Wee1 degr conf: 1.7

What do the screens show for `N=Cc1c(O)n(-c2ccccc2)c(=O)n(-c2ccccc2)c1=O`?
Ins promoter up: 0.49; bCat nuc transl: 1.0; Wee1 degr inh: 0.5

What do the screens show for `COc1ccc(NC2=NCC(C)S2)cc1` (stereo not given)?
Ins promoter up: -2.4; MT stabilizer: 2.1; bCat nuc transl: -4.5; Autophagy HCS: inactive; Wee1 degr inh: 2.1

How did Cc1sc2nc(COC(=O)Cc3ccccc3)[nH]c(=O)c2c1C do in these assays?
Ins promoter up: -0.11; MT stabilizer: 1.1; Autophagy HCS: inactive; Wee1 degr inh: -2.1

What do the screens show for `CCn1cc(CN2CCCC(C(=O)c3sccc3C)C2)cn1` (stereo not given)?
Ins promoter up: -0.08; MT stabilizer: 4.1; bCat nuc transl: -1.0; Autophagy HCS: inactive; Wee1 degr inh: 11.1*; Wee1 degr conf: 0.5

High-throughput results as filed in PubChem.
